Measured values as given in ChEMBL document CHEMBL1135464, “3-Aryl-2-quinolone derivatives: synthesis and characterization of in vitro and in vivo antitumor effects with emphasis on a new therapeutical target connected with cell migration” (J Med Chem, 2002).

Experiments:
A-427 [1] = experiment: Cytotoxicity against A-427 nonsmall lung cell line using MTT colorimetric assay; type: functional, cell-based; conditions: Homo sapiens
Procedure, shortened: (§1)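 Human tumour lines from ATCC were grown at 37 °C in sealed dishes in MEM with 5% FCS. Cells were seeded at 40000 cells/mL in 96-well plates and left 24 h to plate. Each drug was then tested at six concentrations from 10^-5 to 10^-9 M. Growth was read by colorimetric MTT assay.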

A549 [2] = experiment: Cytotoxicity against A549 nonsmall lung cell line using MTT colorimetric assay; type: functional, cell-based; conditions: Homo sapiens; procedure, shortened: as §1
A 172 [3] = experiment: Cytotoxicity against A-172 glioblastomas using MTT colorimetric assay; type: functional, cell-based; conditions: Homo sapiens; procedure, shortened: as §1
[4] = Evaluated in vivo for maximum tolerated dose and found to be nontoxic; type: ADME, organism-based
HCT-15 [5] = experiment: Cytotoxicity against HCT-15 colon cell line using MTT colorimetric assay; type: functional, cell-based; conditions: Homo sapiens; procedure, shortened: as §1
J82 [6] = experiment: Cytotoxicity against J82 bladder cell lines using MTT colorimetric assay; type: functional, cell-based; conditions: Homo sapiens; procedure, shortened: as §1
LoVo [7] = experiment: Cytotoxicity measured on LoVo colon cell line using MTT colorimetric assay; type: functional, cell-based; conditions: Homo sapiens; procedure, shortened: as §1
PC-3 [8] = experiment: Cytotoxicity against prostate cell line PC-3 using MTT colorimetric assay; type: functional, cell-based; conditions: Homo sapiens; procedure, shortened: as §1
T-24 [9] = experiment: Cytotoxicity against T24 bladder cell lines using MTT colorimetric assay; type: functional, cell-based; conditions: Homo sapiens; procedure, shortened: as §1
U373 MG [10] = experiment: Cytotoxicity against U-373 MG glioblastomas using MTT colorimetric assay; type: functional, cell-based, U-373MG ATCC; conditions: Homo sapiens; procedure, shortened: as §1
T47D [11] = experiment: Cytotoxicity against Breast cancer cell line T-47D using MTT colorimetric assay at 1x 10 E-5; type: functional, cell-based; conditions: Homo sapiens; procedure, shortened: as §1
U-87 MG [12] = experiment: Cytotoxicity against U-87 MG glioblastomas using MTT colorimetric assay; type: functional, cell-based, U-87MG ATCC; conditions: Homo sapiens; procedure, shortened: as §1
MCF7 [13] = experiment: Cytotoxicity against Breast cancer cell line MCF-7 using MTT colorimetric assay; type: functional, cell-based; conditions: Homo sapiens; procedure, shortened: as §1
A-427 [14] = experiment: Cytotoxicity against A-427 nonsmall lung cell line using MTT colorimetric assay; NE is no effect at 1x 10 E-5; type: functional, cell-based, Homo sapiens; procedure, shortened: as §1
A 172 [15] = experiment: Cytotoxicity against A-172 glioblastomas using MTT colorimetric assay; NE is no effect at 1x 10 E-5; type: functional, cell-based, Homo sapiens; procedure, shortened: as §1
HCT-15 [16] = experiment: Cytotoxicity against HCT-15 colon cell line using MTT colorimetric assay a; NE is no effect at 1x 10 E-5; type: functional, cell-based, Homo sapiens; procedure, shortened: as §1
J82 [17] = experiment: Cytotoxicity against J82 bladder cell lines using MTT colorimetric assay; NE is no effect at 1x 10 E-5; type: functional, cell-based, Homo sapiens; procedure, shortened: as §1
LoVo [18] = experiment: Cytotoxicity against LoVo colon cell line using MTT colorimetric assay; NE is no effect at 1x 10 E-5; type: functional, cell-based, Homo sapiens; procedure, shortened: as §1
MCF7 [19] = experiment: Cytotoxicity against Breast cancer cell line MCF-7 using MTT colorimetric assay; NE is no effect at 1x 10 E-5; type: functional, cell-based, Homo sapiens; procedure, shortened: as §1
PC-3 [20] = experiment: Cytotoxicity against prostate cell line PC-3 using MTT colorimetric assay; NE is no effect at 1x 10 E-5; type: functional, cell-based, Homo sapiens; procedure, shortened: as §1
T-24 [21] = experiment: Cytotoxicity against T24 bladder cell lines using MTT colorimetric assay; NE is no effect at 1x 10 E-5; type: functional, cell-based, Homo sapiens; procedure, shortened: as §1
U373 MG [22] = experiment: Cytotoxicity against U-373 MG glioblastomas using MTT colorimetric assay; NE is no effect at 1x 10 E-5; type: functional, cell-based, Homo sapiens; conditions: u-373mg atcc; procedure, shortened: as §1
T47D [23] = experiment: Cytotoxicity against Breast cancer cell line T-47D using MTT colorimetric assay at 1x 10 E-5; NE is no effect at 1x 10 E-5; type: functional, cell-based, Homo sapiens; procedure, shortened: as §1
U-87 MG [24] = experiment: Cytotoxicity against U-87 MG glioblastomas using MTT colorimetric assay; NE is no effect at 1x 10 E-5; type: functional, cell-based, Homo sapiens; conditions: u-87mg atcc; procedure, shortened: as §1
A549 [25] = experiment: Cytotoxicity against A549 nonsmall lung cell line using MTT colorimetric assay; NE is no effect at 1x 10 E-5; type: functional, cell-based, Homo sapiens; procedure, shortened: as §1
HCT-15 [26] = experiment: Cytotoxicity against HCT-15 colon cell line using MTT colorimetric assay; NE is no effect at 1x 10 E-5; type: functional, cell-based, Homo sapiens; procedure, shortened: as §1
T47D [27] = experiment: Cytotoxicity against Breast cancer cell line T-47D using MTT colorimetric assay; NE is no effect at 1x 10 E-5; type: functional, cell-based, Homo sapiens; procedure, shortened: as §1
T47D [28] = experiment: Cytotoxicity against Breast cancer cell line T-47D using MTT colorimetric assay; type: functional, cell-based; conditions: Homo sapiens; procedure, shortened: as §1

SMILES	IC50 (A-427 [1]) [µM]	IC50 (A549 [2]) [µM]	IC50 (A 172 [3]) [µM]	MTD [4] [mg/kg]	IC50 (HCT-15 [5]) [µM]	IC50 (J82 [6]) [µM]	IC50 (LoVo [7]) [µM]	IC50 (PC-3 [8]) [µM]	IC50 (T-24 [9]) [µM]	IC50 (U373 MG [10]) [µM]	IC50 (U-87 MG [12]) [µM]	IC50 (MCF7 [13]) [µM]	IC50 (T47D [28]) [µM]	further results
COc1ccc(-c2cc3c(OC)ccc(OC)c3nc2O)cc1	> 10	> 10	> 10	160	> 10	> 10	> 10	> 10	> 10	> 10	> 10	> 10		IC50 (T47D [11]): > 10 µM
COc1ccc(-c2cc3c(OC)cc(OC)cc3n(CCC(=O)O)c2=O)cc1				160										IC50 (A-427 [14]): No effect; IC50 (A 172 [15]): No effect; IC50 (HCT-15 [16]): No effect; IC50 (J82 [17]): No effect; IC50 (LoVo [18]): No effect; IC50 (MCF7 [19]): No effect; IC50 (PC-3 [20]): No effect; IC50 (T-24 [21]): No effect; IC50 (U373 MG [22]): No effect; IC50 (T47D [23]): No effect; IC50 (U-87 MG [24]): No effect; IC50 (A549 [25]): No effect
COc1ccc(-c2cc3c(OC)cc(OC)cc3n(CCCN(C)C)c2=O)cc1				160										IC50 (A-427 [14]): No effect; IC50 (A 172 [15]): No effect; IC50 (HCT-15 [26]): No effect; IC50 (J82 [17]): No effect; IC50 (LoVo [18]): No effect; IC50 (MCF7 [19]): No effect; IC50 (PC-3 [20]): No effect; IC50 (T-24 [21]): No effect; IC50 (U373 MG [22]): No effect; IC50 (T47D [27]): No effect; IC50 (U-87 MG [24]): No effect; IC50 (A549 [25]): No effect
CCOC(=O)Cn1c(=O)c(-c2ccc(OC)cc2)cc2c(OC)cc(OC)cc21	> 10	> 10	> 10	160	> 10	> 10	> 10	> 10	> 10	> 10	> 10	> 10	> 10	
COc1ccc(-c2cc3c(OC)cc(OC)cc3n(C)/c2=N\Nc2ccccc2)cc1	> 10	> 10	> 10	160	> 10	> 10	> 10	> 10	> 10	> 10	> 10	> 10	> 10	
CCN(CC)C(=O)CCn1c(=O)c(-c2ccc(OC)cc2)cc2c(OC)cc(OC)cc21	> 10	> 10	> 10	160	> 10	> 10	> 10	> 10	> 10	> 10	> 10	> 10	> 10	
COc1cc(OC)c2cc(-c3ccc(O)cc3)c(=O)n(C)c2c1	> 10	> 10	> 10	160	> 10	> 10	> 10	> 10	> 10	> 10	> 10	> 10	> 10	
COc1ccc(-c2cc3cccc(OC)c3nc2O)cc1	> 10	> 10	> 10	160	> 10	> 10	> 10	> 10	> 10	> 10	> 10	> 10	> 10	
COc1cc(OC)c2cc(-c3ccc(OCc4ccccc4)cc3)c(O)nc2c1	> 10	> 10	> 10	160	> 10	> 10	> 10	> 10	> 10	> 10	> 10	> 10	> 10	
